# Screens (PubChem)
# This is one part of a sample in which hits are shown more often than they occur.
# GSK3B inh – blocks human GSK3beta kinase activity; P49841; GST-GSK3beta kinase, ADP-Glo luminescence, 60 min; stronger effect = lower value; activity score (negative = inhibition), % at 10 µM; 300,000 tested, 0.038% active;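 active means more than half of replicate wells score below -50%, meaning over 50% inhibition versus plate controls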
#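 Assay system: GST-tagged human GSK3beta kinase, cell-free; Input: 1.6 ng GSK3beta; Medium: Tris/MgCl2 kinase buffer; Timing: 60 min enzyme reaction, room temperature; Signal: ADP-Glo luminescence quantifying ADP generated by kinase; Evaluation: score relative to plate controls; Benchmarks: DMSO neutral wells and GW8510 at 20 µM as positive.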
# DYRK1A inh – Dyrk1A (rat) kinase inhibition | inhibition, % at 12.5 µM | Q63470 | ADP-Glo luminescence, NFATc1 peptide | 310,000 tested, 0.43% active | AID 504441; in the data active means inhibition above about 50%
# GSK3 alpha inh – human GSK-3 alpha kinase inhibition; P49840; ADP-Glo luminescence, 60 min; inhibition, % at 10 µM; 320,000 tested, 0.1% active;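 active means more than half of replicates show inhibition above 20%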;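 further: GST-tagged GSK-3 alpha with peptide substrate and 25 µM ATP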
# CDK5 inh – blocks human CDK5/p35 kinase activity | inhibition, % at 10 µM | Q00535+Q15078 | AID 488839 | Recombinant CDK5/p35, ADP-Glo luminescence, 60 min | 330,000 tested, 0.01% active;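 active means highest replicate inhibition of at least 50% and at least 75% of replicates reaching 50%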
# STK33 kinase inh – human STK33 kinase inhibition; purified STK33, MBP phosphorylation, ADP-Glo luminescence; Q9BYT3; 320,000 tested, 0.073% active; inhibition, % at 10 µM;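 active means inhibition at or above 25%, using the most active replicate where run in duplicate; inactive means inhibition below 25%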
# Target sequence (Q9BYT3 whole entry, looked up): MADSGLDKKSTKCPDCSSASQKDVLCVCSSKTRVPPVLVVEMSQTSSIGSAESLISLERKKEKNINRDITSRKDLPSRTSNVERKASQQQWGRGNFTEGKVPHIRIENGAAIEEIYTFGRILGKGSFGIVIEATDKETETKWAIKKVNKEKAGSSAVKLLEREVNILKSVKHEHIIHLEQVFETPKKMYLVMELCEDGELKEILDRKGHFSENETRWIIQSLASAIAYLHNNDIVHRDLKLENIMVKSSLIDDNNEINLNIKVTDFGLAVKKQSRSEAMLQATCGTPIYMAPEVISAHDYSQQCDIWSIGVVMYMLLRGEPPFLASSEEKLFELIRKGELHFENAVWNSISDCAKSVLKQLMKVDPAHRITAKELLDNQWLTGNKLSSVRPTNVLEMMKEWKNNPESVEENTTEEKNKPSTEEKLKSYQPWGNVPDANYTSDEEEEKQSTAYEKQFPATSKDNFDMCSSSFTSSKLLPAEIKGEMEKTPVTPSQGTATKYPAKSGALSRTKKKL
# ADP-Glo artifact – interferes with ADP-Glo luciferase readout without Dyrk1A; AC50, µM (highest dose often 12 µM); AID 588348; shares compounds with DYRK1A inh; 1,300 tested, under 10 active; ADP-Glo luciferase artifact assay, no Dyrk1A, luminescence;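 active means fitted half-maximal dose AC50 no more than ten times the top valid tested dose, with luminescence dropping as dose rises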
# Hits are given with their value; 0 = inactive; - = no result given.
SMILES,GSK3B inh,DYRK1A inh,GSK3 alpha inh,CDK5 inh,STK33 kinase inh,ADP-Glo artifact
O=C(Nc1nc(-c2cccs2)cs1)c1ccco1,0,0,0,0,0,-
O=C1NC(=O)C(c2ccccc2[N+](=O)[O-])=C1Nc1ccc(O)c(Cl)c1,-,87,-,66,0,0
O=S(=O)(/C=C/c1ccccc1)N1CCN(c2cccc(Cl)c2)CC1,0,0,0,0,0,-
COCCCNc1c2c3c(cccc3[nH]c1=O)C(=O)c1ccccc1-2,-,65,0,0,0,0
CCCN1CCN(c2ncnc3scc(C4COc5ccccc5O4)c23)CC1 (stereo not drawn),0,57,0,0,0,0
Cc1c(Br)c(=O)oc2c(Br)c(O)ccc12,0,77.3,0,0,0,0
COC(=O)NNC(=O)COc1ccc(Cl)cc1,0,84,0,0,0,0
O=C(Nc1ccc(C(=O)N2CCOCC2)cc1)c1cccc([N+](=O)[O-])c1,0,0,0,0,0,-
O=C(O)c1ccc(-c2ccc(/C=c3/sc4nc5ccccc5n4c3=O)o2)cc1Cl,0,54,0,0,0,0
CCC1COCCS(=O)(=O)N1Cc1cccc(Cl)c1 (stereo not drawn),0,0,0,0,0,-
O=C(O)Cc1ccc(N=Nc2c(O)c(C(=O)O)cc3ccccc23)cc1,0,0,0,0,0,-
COc1ccc(N2C(=O)C3CCCN3C2c2cc(OC)c(OC)c(OC)c2)cc1 (stereo not drawn),0,61.5,-,0,0,0
CCCCCCCCN1[C@@H](CC(C)=O)c2cc(C(F)(F)F)ccc2S1(=O)=O,0,0,0,0,0,-
COc1ccc(/C=C2\SC(N)=NC2=O)cc1,0,83,0,0,0,0
Cc1cc(C)c(S(=O)(=O)Nc2ncccc2C)c(C)c1,0,0,0,0,0,-
NC1=NC(=O)C(=Cc2ccccc2)S1,-,0,-,0,-,-
c1cncc(-c2csc(-c3cccnc3)n2)c1,0,86,0,0,0,0
O=C1C2C3C=CC(C4CC34)C2C(=O)N1c1cccc2ccccc12 (stereo not drawn),0,0,0,0,0,-
COc1ccc(/C=C2\SC(=O)NC2=S)cc1OC,0,58.0,-,0,-,0
Cc1[nH][nH]c(=O)c1N=Nc1ccc(Br)c(Cl)c1,0,0,0,0,0,-
CCC1CCCCN1CCCNC(=O)C1CCCN(c2ncnc3c2nc2n3CCCCC2)C1 (stereo not drawn),0,0,0,0,0,-
Cc1ccccc1CNS(=O)(=O)c1c(C)[nH]c(C)c1C(=O)N1CCCCC1,0,0,0,0,0,-
CC(C)(C)c1ccc(S(=O)(=O)N2CCN(CC(=O)NC(=O)NC3CCCCC3)CC2)cc1,0,0,0,0,0,-
CCC(C)CCN1C(Nc2ccccc2)=NC[C@@H]1Cc1ccccc1 (stereo partly drawn),0,57,0,0,0,0
O=C(COC(=O)c1cccs1)c1ccc2ccccc2c1,0,51,0,0,0,0
SMILES,GSK3B inh,DYRK1A inh,GSK3 alpha inh,CDK5 inh,STK33 kinase inh,ADP-Glo artifact
C[N+](C)(C)C[C@H](O)CC(=O)[O-],0,0,0,0,0,-
COc1ccccc1C1CCN(c2cc(O)ccc2[N+](=O)[O-])CC1,0,54,0,0,0,0
COc1ccc(OCCC(=O)OCC(=O)Nc2cccc(S(=O)(=O)N3CCCCC3)c2)cc1,-,-,0,0,0,-
CC(=O)c1ccc(NC(=S)Nc2ccc3cn[nH]c3c2)cc1,0,57,0,0,0,0
COc1cc(C=C2C(=O)c3ccccc3C2=O)ccc1O,0,97,0,0,0,0
O=C1C(Cl)=C(N2CCC(C(=O)O)CC2)C(=O)c2ccccc21,0,61,0,0,0,0
NC(=O)C1CCN(C2=C(Cl)C(=O)c3ccccc3C2=O)CC1,0,0,0,0,0,-
Cn1nc(-c2ccccn2)nc2c(=O)n(C)c(=O)nc1-2,0,81,0,0,0,0
O=C(Nc1nc2ccc(Cl)cc2s1)C1CCCO1 (stereo not drawn),0,76,0,0,0,0
O=C(COC(=O)CCOc1ccccc1)Nc1ncc(Cl)cc1Cl,0,0,0,0,0,-
O=C1CC(C(=O)O)S/C(=N\N=C\c2ccc(Br)cc2)N1 (stereo not drawn),0,0,0,0,0,-
COc1ccc(/C=C2\SC(N3CCCCC3)=NC2=O)cc1,0,67,0,0,0,0
COc1ccc(NC(=O)CSc2nc3ccsc3c(=O)n2CCC(=O)O)c(OC)c1,0,0,0,0,0,-
CCCCN(C(=O)C1CCN(C(=O)c2ccccc2C)CC1)c1c(N)n(CC(C)C)c(=O)[nH]c1=O,-,0,-,0,-,-
